Laboratory results as given in ChEMBL document CHEMBL1151311, “A novel antiprotozoal aminosteroid from Saracha punctata” (J Nat Prod, 1998).

What was measured:
Leishmania amazonensis [1] = test: Antileishmanial activity against Leishmania amazonensis MHOM/GF/84/CAY H-142 promastigotes at 10 ug/ml after 72 hrs relative to control
Leishmania chagasi [2] = test: Antileishmanial activity against Leishmania donovani chagasi PP75 at 2.5 ug/ml; type: functional
Plasmodium berghei [3] = test: Antiplasmodial activity as reduced parasitaemia in Plasmodium berghei NK65 infected mice (Mus musculus) at 16 mg/kg/day for 4 days; type: functional; set-up: scale not given: the % may be the effect or the level left
How it was run: (§1)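 Four-day suppressive test adapted from Peters: mice were inoculated with P. berghei NK 65 on day 1 and treated daily for four consecutive days. A blood smear was taken on day 5, and parasitemia was compared with infected untreated controls.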

[4] = Cytotoxicity against BALB/c mouse peritoneal macrophages assessed as survival at 20 ug/ml; type: cell-based, Macrophage; details: read-out: Activity
Trypanosoma cruzi [5] = test: Trypanocidal activity against Trypanosoma cruzi Tulahuen epimastigotes at 5 ug/ml after 48 hrs relative to control; type: functional; details: Tuluhuen
How it was run: (§2)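 T. cruzi epimastigotes in LIT medium with 10% FCS at 28 °C (inoculum 10^6 cells/mL) were exposed to compound (final DMSO <0.5%) for 48 h. Parasites were counted in a hemocytometer and compared with extract-free controls, in triplicate.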

Mus musculus [6] = test: Toxicity in Plasmodium berghei NK65 infected mice (Mus musculus) at 16 mg/kg administered daily for 4 days; type: organism-based; set-up: dose 16 mg/kg; details: in vivo, 96 h
How it was run: (§3)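 Mice infected with P. berghei NK 65 on day 1 were dosed daily for four consecutive days in the four-day suppressive test. Lethality was recorded on day 4.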

Leishmania braziliensis [7] = test: Antileishmanial activity against Leishmania braziliensis MHOM/BR/75/M2903 promastigotes at 10 ug/ml after 72 hrs relative to control; type: functional; details: MHOM/BR/75/M2903, 72 h
How it was run: (§4)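 Promastigotes, 50 000 per well, were exposed to compound in liquid medium (final DMSO <0.1%) at 27 °C for 72 h. Growth was judged by inverted-phase microscopy of a culture drop against extract-free controls. Assays were run in triplicate.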

Leishmania amazonensis [8] = test: Antileishmanial activity against Leishmania amazonensis MHOM/GF/84/CAY H-142 promastigotes at 5 ug/ml after 72 hrs relative to control
Leishmania braziliensis [9] = test: Antileishmanial activity against Leishmania braziliensis MHOM/BR/75/M2903 promastigotes at 5 ug/ml after 72 hrs relative to control; type: functional; details: MHOM/BR/75/M2903, 72 h
How it was run: as §4

Mus musculus [10] = test: Toxicity in Plasmodium berghei NK65 infected mice (Mus musculus) at 8 mg/kg administered daily for 4 days; type: organism-based; set-up: dose 8 mg/kg; details: in vivo, 96 h
How it was run: as §3

[11] = Cytotoxicity against BALB/c mouse peritoneal macrophages assessed as survival at 10 ug/ml; type: cell-based, Macrophage; details: read-out: Activity
[12] = Selectivity index, ratio of IC50 for KB cells to IC50 for chloroquine -sensitive Plasmodium falciparum 2087; type: toxicity, cell-based; details: human, read-out: Ratio IC50
[13] = Selectivity index, ratio of IC50 for KB cells to IC50 for chloroquine-resistant Plasmodium falciparum INDO; type: toxicity, cell-based; details: human, read-out: Ratio IC50
Plasmodium berghei [14] = test: Antiplasmodial activity as reduced parasitaemia in Plasmodium berghei NK65 infected mice (Mus musculus) at 8 mg/kg/day for 4 days; type: functional; set-up: scale not given: the % may be the effect or the level left
How it was run: as §1

Plasmodium falciparum [15] = test: Antimalarial activity against chloroquine-resistant Plasmodium falciparum Indo after 24 hrs; type: functional, organism-based
How it was run: (§5)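 P. falciparum strains 2087 and INDO kept in human erythrocytes. Samples were dissolved with DMSO (≤0.1% in dilutions) in RPMI 1640 and tested in triplicate with O+ red cells at 5% hematocrit and 1% parasitemia. Plates were incubated 24 h at 37 °C by candle-jar, then 48 h more with daily medium change. Parasitemia was counted by day-3 smear; IC50 came from linear regression of % inhibition versus control.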

Leishmania chagasi [16] = test: Antileishmanial activity against Leishmania donovani chagasi PP75 at 10 ug/ml; type: functional
Leishmania chagasi [17] = test: Antileishmanial activity against Leishmania donovani chagasi PP75 at 5 ug/ml; type: functional
KB = test: Cytotoxicity against human KB cells; type: cell-based
Trypanosoma cruzi [18] = test: Trypanocidal activity against Trypanosoma cruzi Tulahuen epimastigotes at 2.5 ug/ml after 48 hrs relative to control; type: functional; details: Tuluhuen
How it was run: as §2

Trypanosoma cruzi [19] = test: Trypanocidal activity against Trypanosoma cruzi Tulahuen epimastigotes at 20 ug/ml after 48 hrs relative to control; type: functional; details: Tuluhuen
How it was run: as §2

Leishmania amazonensis [20] = test: Antileishmanial activity against Leishmania amazonensis MHOM/GF/84/CAY H-142 promastigotes at 20 ug/ml after 72 hrs relative to control
Leishmania braziliensis [21] = test: Antileishmanial activity against Leishmania braziliensis MHOM/BR/75/M2903 promastigotes at 2.5 ug/ml after 72 hrs relative to control; type: functional; details: MHOM/BR/75/M2903, 72 h
How it was run: as §4

Leishmania chagasi [22] = test: Antileishmanial activity against Leishmania donovani chagasi PP75 at 20 ug/ml; type: functional
Leishmania amazonensis [23] = test: Antileishmanial activity against Leishmania amazonensis MHOM/GF/84/CAY H-142 promastigotes at 2.5 ug/ml after 72 hrs relative to control
Plasmodium falciparum [24] = test: Antimalarial activity against chloroquine-sensitive Plasmodium falciparum 2087 after 24 hrs; type: functional, organism-based
How it was run: as §5

Leishmania braziliensis [25] = test: Antileishmanial activity against Leishmania braziliensis MHOM/BR/75/M2903 promastigotes at 20 ug/ml after 72 hrs relative to control; type: functional; details: MHOM/BR/75/M2903, 72 h
How it was run: as §4

Plasmodium berghei [26] = test: Antiplasmodial activity as reduced parasitaemia in Plasmodium berghei NK65 infected mice (Mus musculus) at 32 mg/kg/day for 4 days; type: functional; set-up: scale not given: the % may be the effect or the level left
How it was run: as §1

Trypanosoma cruzi [27] = test: Trypanocidal activity against Trypanosoma cruzi Tulahuen epimastigotes at 10 ug/ml after 48 hrs relative to control; type: functional; details: Tuluhuen
How it was run: as §2

[28] = Cytotoxicity against BALB/c mouse peritoneal macrophages assessed as survival at 5 ug/ml; type: cell-based, Macrophage; details: read-out: Activity

Q: Which inhibition at 10 µg/mL (Leishmania amazonensis [1]) does the source give for `C[C@H]1CC[C@H]([C@@H](C)[C@H]2CC[C@H]3[C@@H]4CC=C5C[C@@H](N)CC[C@]5(C)[C@H]4CC[C@]23C)NC1` here?
A: The inhibition at 10 µg/mL was 100%.

Q: And the inhibition at 2.5 µg/mL (Leishmania chagasi [2])?
A: The inhibition at 2.5 µg/mL was 0%.

Q: And the Activity (Plasmodium berghei [3])?
A: Its Activity is 27%.

Q: What about the viability at 20 ug/ml [4] of the same molecule?
A: Its viability at 20 ug/ml is 0%.

Q: What about the inhibition at 5 µg/mL (Trypanosoma cruzi [5]) of the same molecule?
A: The inhibition at 5 µg/mL was 0%.

Q: What about the Activity (Mus musculus [6]) of the same molecule?
A: Its Activity is “Non-toxic”.

Q: And the inhibition at 10 µg/mL (Leishmania braziliensis [7])?
A: The inhibition at 10 µg/mL was 100%.

Q: What about the inhibition at 5 µg/mL (Leishmania amazonensis [8]) of the same molecule?
A: Its inhibition at 5 µg/mL is 50%.

Q: What about the inhibition at 5 µg/mL (Leishmania braziliensis [9]) of the same molecule?
A: The inhibition at 5 µg/mL was 50%.

Q: What about the Activity (Mus musculus [10]) of the same molecule?
A: Its Activity is “Non-toxic”.

Q: And the viability at 10 ug/ml [11]?
A: The viability at 10 ug/ml was 0%.

Q: And the selectivity ratio [12]?
A: The selectivity ratio was 2000.

Q: And the selectivity ratio [13]?
A: Its selectivity ratio is 286.

Q: What about the Activity (Plasmodium berghei [14]) of the same molecule?
A: Its Activity is 16%.

Q: And the IC50 (Plasmodium falciparum [15])?
A: The IC50 was 176 nM.

Q: And the inhibition at 10 µg/mL (Leishmania chagasi [16])?
A: Its inhibition at 10 µg/mL is 100%.

Q: And the inhibition at 5 µg/mL (Leishmania chagasi [17])?
A: The inhibition at 5 µg/mL was 50%.

Q: And the IC50 (KB)?
A: The IC50 was 50000 nM.

Q: And the inhibition at 2.5 µg/mL (Trypanosoma cruzi [18])?
A: Its inhibition at 2.5 µg/mL is 0%.

Q: And the inhibition at 20 µg/mL (Trypanosoma cruzi [19])?
A: The inhibition at 20 µg/mL was 100%.

Q: What about the inhibition at 20 µg/mL (Leishmania amazonensis [20]) of the same molecule?
A: Its inhibition at 20 µg/mL is 100%.

Q: And the inhibition at 2.5 µg/mL (Leishmania braziliensis [21])?
A: Its inhibition at 2.5 µg/mL is 0%.

Q: And the inhibition at 20 µg/mL (Leishmania chagasi [22])?
A: Its inhibition at 20 µg/mL is 100%.

Q: And the inhibition at 2.5 µg/mL (Leishmania amazonensis [23])?
A: The inhibition at 2.5 µg/mL was 0%.

Q: What about the IC50 (Plasmodium falciparum [24]) of the same molecule?
A: Its IC50 is 25 nM.

Q: And the inhibition at 20 µg/mL (Leishmania braziliensis [25])?
A: The inhibition at 20 µg/mL was 100%.

Q: What about the Activity (Plasmodium berghei [26]) of the same molecule?
A: The Activity was 69%.

Q: What about the inhibition at 10 µg/mL (Trypanosoma cruzi [27]) of the same molecule?
A: Its inhibition at 10 µg/mL is 50%.

Q: And the viability at 5 ug/ml [28]?
A: Its viability at 5 ug/ml is 0%.

Q: For `N=C(N)c1ccc(OCCCCCOc2ccc(C(=N)N)cc2)cc1` [PENTAMIDINE], which inhibition at 10 µg/mL (Leishmania amazonensis [1]) is on record?
A: The inhibition at 10 µg/mL was 100%.

Q: And the inhibition at 10 µg/mL (Leishmania braziliensis [7])?
A: The inhibition at 10 µg/mL was 100%.

Q: What about the inhibition at 10 µg/mL (Leishmania chagasi [16]) of the same molecule?
A: The inhibition at 10 µg/mL was 100%.

Q: What about the inhibition at 10 µg/mL (Trypanosoma cruzi [27]) of the same molecule?
A: Its inhibition at 10 µg/mL is 100%.
